Measured values published in ChEMBL document CHEMBL2163188, “Discovery of piragliatin--first glucokinase activator studied in type 2 diabetic patients” (J Med Chem, 2012).

Target: T1, Hexokinase-4 (Homo sapiens) (UniProt P35557)
T1 sequence (whole entry): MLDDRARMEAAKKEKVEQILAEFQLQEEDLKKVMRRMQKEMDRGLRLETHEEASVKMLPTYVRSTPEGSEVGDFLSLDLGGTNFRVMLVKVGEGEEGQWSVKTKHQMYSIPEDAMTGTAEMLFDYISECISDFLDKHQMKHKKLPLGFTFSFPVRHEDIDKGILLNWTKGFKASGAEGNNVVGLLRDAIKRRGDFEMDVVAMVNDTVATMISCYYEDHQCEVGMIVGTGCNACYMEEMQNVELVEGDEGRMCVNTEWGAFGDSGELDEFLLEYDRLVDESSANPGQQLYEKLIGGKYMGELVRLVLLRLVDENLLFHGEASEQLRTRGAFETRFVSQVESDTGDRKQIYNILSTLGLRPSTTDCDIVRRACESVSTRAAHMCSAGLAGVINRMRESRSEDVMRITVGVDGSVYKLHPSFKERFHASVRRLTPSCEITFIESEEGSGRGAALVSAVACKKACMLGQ
Experiment: Activation of human recombinant glucokinase assessed as concentration required for 1.5 fold increase in enzymatic activity
How it was run: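 Human recombinant GK; activator at fixed concentrations from ∼0.010 to 30 μM, each in duplicate, with glucose held at 5 mM. SC1.5 is the activator concentration giving a 1.5-fold rise in enzymatic activity over untreated GK. Assay CV was about 15%.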

| Activity [µM] | Compound |
| --- | --- |
| 0.292 | CS(=O)(=O)c1ccc(C(CC2CCCC2)C(=O)Nc2nccs2)cc1F (racemic) |
| 0.579 | CS(=O)(=O)c1ccc(C(CC2CCCC2)C(=O)Nc2nccs2)cc1N (racemic) |
